Test system: MS2 coat protein
Assay: apparent Kd, MS2 coat protein; higher = weaker binding; RNA-MaP array; FMN 200 µM where present
Method in brief: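 Binding was read on Illumina sequencing-chip clusters where stalled E. coli RNA polymerase had transcribed each design. A titration of SNAP-549-labelled MS2 coat protein began at 0.7 or 1.5 nM and doubled to 3 µM, once without ligand and once with constant ligand, in 100 mM Tris-HCl pH 7.5, 80 mM KCl, 4 mM MgCl2, BSA, DTT, yeast tRNA and Tween-20. The apparent Kd is the median of filtered per-cluster binding-curve fits, based on green signal normalised to red-channel RNA signal and control-cluster median Fmax.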

[1] = designed as: OFF switch for flavin mononucleotide, no ligand
[2] = ligand present: flavin mononucleotide, designed as: OFF switch for flavin mononucleotide
[3] = designed as: ON switch for flavin mononucleotide, no ligand
[4] = ligand present: flavin mononucleotide, designed as: ON switch for flavin mononucleotide

Sequence	apparent Kd [1]	apparent Kd [2]	apparent Kd [3]	apparent Kd [4]
GUAGUGUAUGUAGGAUAUGUGAAGCAAAGCUUCACAGAAGGACAUGAGGAUCACCCAUGUAUUACAGUCAGCAAUCUGACUGUU	39.8 nM	137 nM		
GGAGCACACAUUAACAUGAGGAUCACCCAUGUCAAAAGACAUGAGGAUAUGGAUCCGAAAAGGAUCCAGAAGGCAUCGUGCUCC			413 nM	24.7 nM
CCGGGACAUGAGGAUCACCCAUGUUUCGUUUGUAGUAAAACACAGGAUAUGAUGAAACAGGUUUCUCAGAAGGGUGUUCCGAAA			81.3 nM	55.3 nM
GAGCAGGUAAUAAAGUAGAAAUACAUGAGGAUCACCCAUGUAUAGGAUAUCGUCAGGAAUACUGACGAGAAGGAUACAUCCUGC	14.2 nM	18.1 nM		
GGACAUGUCGUUUACAUGAGGAUCACCCAUGUCGAUGGACAUGAGGAUAUCGAUACAAAUUGUAUCGAGAAGGCAUGCAUGUCC			40.8 nM	18.5 nM
AAUAUGAGCUGGUAUAAAUCCGAAACAUGAGGAUCACCCAUGUAGGAUAUCAGCACGAUAAGUGCUGAGAAGGACAUCCAGCUC	15.2 nM	16.2 nM		
UUUAUGUCAGGAUAUGAGUAGUAGAACAAUAGUACUACUACUCAGAAGGGACAUGAGGAUCACCCAUGUUCCUC	18.2 nM	98.8 nM		
GUGUCGGGAGGAUAUGCGUGGAUUGUUCUCGUAUGGUGUCUACAUGAGGAUCACCCAUGUAGAAGGUCUGGCGC	20.8 nM	61.1 nM		
AGCUACGUUUCGUAGCAGCUAGGUGAGGAUAUUCAAAUUUUCACAUGAGGAUCACCCAUGUAUGUGAAGAAGGCGCCUAGAAAG			9.58 nM	5.44 nM
UUGGACGUCGUAGGAUAUGUAGGAUAUUCCUACAUGAGGAUCACCCAUGUAGACAUGGAAGAAGGACAGAAGGACGAUGUCCAU			25.9 nM	4.79 nM
CUUGUGUUAGGAUAUGCGCCCUGCAAAAGCAAGGCCAGAGAGCAGAAGGAACAUGAGGAUCACCCAUGUGUGAC	55.8 nM	57.7 nM		
AUAAAUCAUGUAGGAUAUGCGUGGCGAAGCUAUGCAGAAGGACAUGAGGAUCACCCAUGUCUGUCCGUCUGCGUACAGACGGAA	29.3 nM	274 nM		
CCAAGUUCGUAGGAUAUAGAUGCCUUAGGGCAAUUAGAAGGAUGGACAUGAGGAUCACCCAUGUCGGAUUCUGU		18 nM		
GAGCUAUGAGGAUAUGCAUAUAUACGGAUUCGUGUAGUACUACAUGAGGAUCACCCAUGUAGAAGGCGUGGCUG	13.4 nM	16.7 nM		
CUCGGACAUGAGGAUCACCCAUGUGAGGAUAUGGUGCUAUCGUCAUUAGACGAUUGCGUUAGAAGGCACAUUUU	31.4 nM	80.1 nM		
CGGUCUUGUAACUAUUUGUUUCACAUGAGGAUCACCCAUGUCAGAAGGAGGUACAUCUAUUAGACCUAGGAUAUGACGUGUAAG	27.5 nM	100 nM		
CAGCAAAAGUAGAAGGCAGUACUGAUUCAGUACUGAGGAUAUACAUGAGGAUCACCCAUGUCUUCCAGCUGAAUAAUAAAAUAA	6.14 nM	45.5 nM		
GUCAGAAGUGCAGGAUAUGCUGAGGCAUUCGCGGCAGAAGGGCACAUGAGGAUCACCCAUGUAGCCGGGUAUUGUACCUUAUCA	6.36 nM	9.16 nM		
GUGUAGAUAGGAUAUACGUGAGUCUAGCGAAGCUAGAUUCUACAUGAGGAUCACCCAUGUAGAAGGGUCUACAC	16.1 nM	18.6 nM		
AUACAUGAGGAUCACCCAUGUAAUUAAUUAACUAGUAAGAUCUAGGAUAUCAGCUCGAAUAGAGCUGAGAAGGAGAUCACAUGU			34 nM	15.4 nM
GAGGAGCAAGGAUAUACGAGGAUAUGGUAGGUUGGAGAGUGACAUGAGGAUCACCCAUGUAGAAGGUGCGAGGG	66.7 nM	55.9 nM		

Sequence	apparent Kd [1]	apparent Kd [2]	apparent Kd [3]	apparent Kd [4]
UUCAAAUCGUAGAAGGGUGACAUGAGGAUCACCCAUGUGCAGCAGCCGUGAACGGCCAUGCUGCCACAGGAUAUACGAUGGAGU			93.2 nM	96.5 nM
AUGAUUAUAUUAUACAUGAGGAUCACCCAUGUUAUAAGUCAUGAGGAUAUGGUAUUGUAGUUUUUCCAGAAGGCAUUUAACUUA			7.91 nM	5.47 nM
CAGUAUUGAGGAUAUACAUGAGGAUCACCCAUGUGUUCCAGCUAGGAAACUAGCAAAAGUAGAAGGCAGUACUG	21.6 nM	186 nM		
GGGUACAUCGGAGGAUAUCAUGUAAAUACAUGAGGAUCACCCAUGUCGAUGGAGACAUCGAAGAUUGAGAAGGCCGAUGUACCG			16.8 nM	5.6 nM
GGGUACUUCGGAGGAUAUCAUGUAAAUACAUGAGGAUCACCCAUGUCGAUGGAGACAUCGGAGAUUGAGAAGGCCGAUGUACCG			171 nM	9.34 nM
CUGGUGUCAGGAUAUGCAUAGCAGUGACCGAAACCCGGUCAGCAGAAGGGACAUGAGGAUCACCCAUGUUAAUA	23 nM	64.1 nM		
AAUAUAAAGAGCUGGUAACUCAAAACAUGAGGAUCACCCAUGUAGGAUAUCAGCACGAUAAGUGCUGAGAAGGACAUCCAGCUC	16.5 nM	17.2 nM		
GUUAGGCAUGUAGGAUAUCCAUUGCGUCGCGUUGGAGAAGGGCAGCACACAUGAGGAUCACCCAUGUGGUCUCCCAUGAUGUGU	215 nM	254 nM		
CCUCGGAGUAAGGAUAUCAAUUUGUAGAUAGAUUGAGAAGGUACUACAUGAGGAUCACCCAUGUCCCGUCUCAA	14.7 nM	16.4 nM		
UUAUAUAGAGUGAGGAUAUGCUGGUCCUUGGAUCAGCAGAAGGCACAUGAGGAUCACCCAUGUAAUAUAUUAUU	22 nM	38.2 nM		
UUGCCUCAGAACAUGAGGAUCACCCAUGUGCUGCGGGCAACGUAGGAUAUGAUGGUAUUAUACCGUCAGAAGGAUGAUGGUACU			5.59 nM	5.2 nM
CAUCCGGCAGGAUAUACAUGAGGAUCACCCAUGUCAGAAAGCAAAUUGUGCGACUCAGGUAGAAGGGUUGGACU	28.9 nM	34.2 nM		
ACUGGGCGCCGACCCAUGUCUAUGGAGGAUAUUACUGCCGGUAUCUCACAUGAGGAUCACCCAUGUAAGAAGGCCAUAAACACC	19.5 nM	221 nM		
UGGUACAUGGGAGGAUAUGGGAAGAUACAUGAGGAUCACCCAUGUUUAAGAAUGCCGAGAGGCAACUAGAAGGCCCAUGUACCU			1090 nM	45.8 nM
CCAUGGCUGUAAGGAUAUCUCUGACAAAGUCAGAGAGAAGGUACAUGAGGAUCACCCAUGUGAGGAAAACCACAUUUGCCAUGG	9.46 nM	15.7 nM		
GGUACACAUGAGGAUCACCCAUGUCGUAUGACAUGAGGAUAUGUACAGACUUCGGUCUGUACAGAAGGCAUGUGUC			28.1 nM	445 nM
AAAAUACAUGAGGAUCACCCAUGUUAGGAUAUCCAAGGUCUAACCCUCAGGGUUAGACGGAGAAGGGAUGUGGU	60.8 nM	61.6 nM		
GUUUGGAGUGGAGGAUAUGCGGACGAACGAUAAGCAGAAGGCCACAUGAGGAUCACCCAUGUCGGCUGUGCCGGGUGGUUGACG	41.6 nM	50.8 nM		
UAUAUAUAGUAAGGAUAUGUAAUUAUUUAAUAAACAGAAGGUACUGACAUGAGGAUCACCCAUGUUUUAGUGUGGGCAUGUAGA	80.5 nM	135 nM		
GUGCACAUUCGAGGAUAUCGGAGAGAGAUCAUUCGAGAAGGCGAUUCAUGAUGUAUUAUCCUGGACAUGAGGAUCACCCAUGUG			361 nM	107 nM
GGAGCCGGCACCGAGGAUAUUCAUAUUAAAACAUGAGGAUCACCCAUGUAGAGCGAAAGCUCUUGGGAGAAGGCGGAUCGGCUCG			730 nM	46.5 nM

From the EternaBench riboswitch data
